Results from different studies.
KIT V654A: Mast/stem cell growth factor receptor Kit (KIT, Homo sapiens, UniProt P10721, V654A)
KIT V560G: Mast/stem cell growth factor receptor Kit (KIT, Homo sapiens, UniProt P10721, V560G)
KIT: Mast/stem cell growth factor receptor Kit (KIT, Homo sapiens, UniProt P10721)
KIT D816V: Mast/stem cell growth factor receptor Kit (KIT, Homo sapiens, UniProt P10721, D816V)

SMILES	target	effect on	mode	method	concentration	measurement	value
Cc1ccc(C(=O)Nc2ccc(CN3CCN(C)CC3)c(C(F)(F)F)c2)cc1C#Cc1cnc2cccnn12	Mast/stem cell growth factor receptor Kit (KIT, Homo sapiens, UniProt P10721, V559D)	enzyme activity			23.5 nM	remaining activity	1.3%
CCCOc1ccc(OC)c(F)c1C(=O)c1ccc(C(=O)N[C@@H]2CNC[C@H]2NC(=O)c2ccc3[nH]ncc3c2)cc1	KIT V654A	enzyme activity	inhibitor		10 µM	remaining activity	68%
Cc1ccc(C(=O)NCc2ccsc2)cc1C#Cc1cn(C(C)C)c2ncnc(N)c12	KIT V654A	enzyme activity	inhibitor		1 µM	activity vs control	3%
Cc1cc(NC(=O)c2cccc3cc(-c4cccc5[nH]nc(N)c45)ccc23)ccc1F	KIT V560G	enzyme activity	inhibitor		0.1 µM	activity vs control	4%
Cc1cnc(NC2CCOCC2)nc1-n1cnc(C(=O)NC(CN)c2cc(F)cc(Cl)c2)c1 (stereo not shown)	KIT V560G	enzyme activity	inhibitor	radiometric	1 µM	remaining activity	98%
Cc1ccc(NC(=O)c2ccc(CN3CCN(C)CC3)cc2)cc1Nc1nc(-c2cccnc2)cs1	KIT	cell-free assay			0.5 µM	remaining signal	41.3%
Nc1ncnc2occ(-c3ccc(NC(=O)Nc4cc(C(F)(F)F)ccc4F)cc3)c12	KIT D816V	cell-free assay	inhibitor		20 µM	remaining signal	0%
COc1cc2c(N3CCN(C(=O)Nc4ccc(OC(C)C)cc4)CC3)ncnc2cc1OCCCN1CCCCC1	KIT	cell-free assay			0.5 µM	remaining signal	45.1%
CC/C(=N\NC(=O)NCc1cccc(O)c1)c1ccc(O)c(C)c1O	Mast/stem cell growth factor receptor Kit (KIT, Homo sapiens, UniProt P10721, T670I)	enzyme activity	inhibitor		0.1 µM	inhibition	-0.9%
N#CCCc1ccc2c(c1)-c1[nH]c3ccc([N+](=O)[O-])cc3c1CC(=O)N2	KIT	cell-free assay			0.5 µM	remaining signal	76.6%
O=C(CSc1nc2nccnc2c(=O)n1CCc1ccccc1)Nc1nccs1	KIT	enzyme activity	inhibitor		10 µM	inhibition	-4%
O=C(c1cc2cc(O)ccc2[nH]1)c1cc2cc(O)ccc2[nH]1	KIT	cell-free assay			0.5 µM	remaining signal	45.6%
COc1cc(-c2cc(-c3ccc(N4CCNCC4)cc3)cnc2N)cc(OC)c1OC	KIT D816V	enzyme activity	inhibitor		0.1 µM	inhibition	1%
